# Experimental data published in ChEMBL document CHEMBL4680173 (Eur J Med Chem, 2020).
# Active and inactive are the calls of the source. The rule behind the calls is not given here.
# How the values were obtained:
# SK-OV-3 [1] = assay: Induction of apoptosis in human SK-OV-3 cells assessed as necrotic cells at 10 uM incubated for 24 hrs by AnnexinV-FITC and propidium iodide staining based flow cytometry analysis (reference value: 1.14%); assay type: functional
# SK-OV-3 [2] = assay: Antimigratory activity against human SK-OV-3 cells assessed as reduction in wound closure at 5 uM after 24 hrs by wound healing assay (reference value: 56.9%); assay type: functional; set-up: scale not given: the % may be the effect or the level left
# Outline: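 SK-OV-3 monolayer grown to ≥95% confluence, scratched with pipette tip, washed twice with ice-cold PBS, then exposed to compound (5.0 or 10 µM) for 24 h. Wound photographed; migration rate (%) = (d1−d2)/d1, with d1 and d2 the wound widths at 0 and 24 h.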
# SK-OV-3 [3] = assay: Induction of apoptosis in human SK-OV-3 cells assessed as increase in reactive oxygen species production at 10 uM measured after 24 hrs incubation by DCFH-DA staining based flow cytometric analysis (reference value: 2.63%); assay type: functional
# SK-OV-3 [4] = assay: Induction of apoptosis in human SK-OV-3 cells assessed as increase in Bcl-2 level at 5 uM incubated for 24 hrs by Western blot analysis relative to control; assay type: functional, cell-based
# Outline: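 Cells lysed in RIPA-type buffer; protein by BCA. Equal protein run on 12% SDS-PAGE, transferred to PVDF, blocked with 5% milk. Probed overnight at 4 °C with anti-Bcl-2, Bax, caspase-3, caspase-9 or GAPDH, then HRP secondary; chemiluminescent detection.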
# SK-OV-3 [5] = assay: Induction of mitochondrial membrane potential loss in human SK-OV-3 cells at 10 uM measured after 24 hrs by JC-1 staining based flow cytometry analysis (reference value: 97.87%); assay type: functional
# A549 = assay: Potency index, ratio of irinotecan IC50 to compound IC50 for cytotoxicity against human A549 cells assessed as reduction in cell growth by MTT assay; assay type: functional
smiles,measurement,setting,value
CCOP(=O)(OCC)C(Nc1ccc(CCCC(=O)OC2(CC)C(=O)OCc3c2cc2n(c3=O)Cc3c-2nc2ccc(OC(=O)N4CCC(N5CCCCC5)CC4)cc2c3CC)cc1)c1ccc(F)cc1 (stereo unspecified),Activity,SK-OV-3 [1],3.44%
same,Activity,SK-OV-3 [2],48.9%
same,Activity,SK-OV-3 [3],37.49%
same,Activity,SK-OV-3 [4],Active
same,Activity,SK-OV-3 [5],61.59%
same,Ratio IC50,A549,5.4
